In ChEMBL document CHEMBL1133688, “Hunting the emesis and efficacy targets of PDE4 inhibitors: identification of the photoaffinity probe 8-(3-azidophenyl)-6- [(4-iodo-1H-1-imidazolyl)methyl]quinoline (APIIMQ)” (J Med Chem, 2000):

species on record: Cavia porcellus; test: Bronchoconstriction effect in ovalbumin-induced guinea pig model; format: functional

| Structure (SMILES) | ED50 |
| --- | --- |
| [N-]=[N+]=Nc1cccc(-c2cc(Cn3cnc(I)c3)cc3cccnc23)c1 | 0.3 mg/kg |

species on record: Homo sapiens; test: Inhibition of LPS-induced TNF-alpha secretion in human whole blood; format: functional

| IC50 | Structure (SMILES) |
| --- | --- |
| 2000 nM | [N-]=[N+]=Nc1cccc(-c2cc(Cn3cnc(I)c3)cc3cccnc23)c1 |

biological target: 3',5'-cyclic-AMP phosphodiesterase 4A (Homo sapiens, UniProt P27815); test: Inhibition of recombinant human PDE4A expressed in Sf9 cells
Sequence (P27815 whole entry): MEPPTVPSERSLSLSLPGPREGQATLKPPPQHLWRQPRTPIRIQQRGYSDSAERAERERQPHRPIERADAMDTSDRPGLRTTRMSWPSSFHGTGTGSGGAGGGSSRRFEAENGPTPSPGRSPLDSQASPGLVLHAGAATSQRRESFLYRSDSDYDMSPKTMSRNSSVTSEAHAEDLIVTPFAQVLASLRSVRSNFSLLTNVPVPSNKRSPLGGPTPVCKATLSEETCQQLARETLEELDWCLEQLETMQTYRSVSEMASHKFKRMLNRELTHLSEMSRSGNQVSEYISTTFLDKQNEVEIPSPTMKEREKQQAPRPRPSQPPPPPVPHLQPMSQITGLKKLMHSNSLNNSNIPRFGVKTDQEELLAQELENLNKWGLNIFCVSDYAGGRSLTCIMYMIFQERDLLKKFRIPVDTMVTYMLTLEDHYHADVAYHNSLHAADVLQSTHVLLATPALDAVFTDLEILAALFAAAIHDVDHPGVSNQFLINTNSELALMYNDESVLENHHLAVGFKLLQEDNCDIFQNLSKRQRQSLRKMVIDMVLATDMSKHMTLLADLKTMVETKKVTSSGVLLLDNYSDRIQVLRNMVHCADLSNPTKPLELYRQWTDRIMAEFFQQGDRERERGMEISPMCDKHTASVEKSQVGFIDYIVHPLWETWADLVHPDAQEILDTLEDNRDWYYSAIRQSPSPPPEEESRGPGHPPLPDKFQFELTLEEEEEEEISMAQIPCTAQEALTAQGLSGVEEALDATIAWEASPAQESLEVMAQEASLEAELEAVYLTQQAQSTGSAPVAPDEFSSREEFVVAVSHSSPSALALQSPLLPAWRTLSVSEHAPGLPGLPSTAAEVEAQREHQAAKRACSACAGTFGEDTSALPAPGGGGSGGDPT
How it was run: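 Inhibition of the purified enzyme's catalytic activity (cAMP hydrolysis) was measured, and IC50 was derived.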

| Structure (SMILES) | IC50 | Ki |
| --- | --- | --- |
| O=C(c1ccccc1)c1cc(-c2cccc(I)c2)c2ncccc2c1 | 15 nM | – |
| [N-]=[N+]=Nc1cc(-c2cccc(I)c2)c2ncccc2c1 | 28 nM | – |
| [N-]=[N+]=Nc1ccc(I)c(-c2cc(Cc3ccncc3)cc3cccnc23)c1 | 3.3 nM | – |
| O=[N+]([O-])c1cccc(-c2cc(Cc3ccncc3)cc3cccnc23)c1 | 0.07 nM | – |
| [N-]=[N+]=Nc1cccc(-c2cc(I)cc3cccnc23)c1 | 2.7 nM | – |
| [N-]=[N+]=Nc1cccc(-c2cc(Cc3ccncc3)cc3cccnc23)c1 | 0.2 nM | – |
| [N-]=[N+]=Nc1cccc(-c2cc(Cn3cnc(I)c3)cc3cccnc23)c1 | 0.4 nM | – |
| COc1ccc([C@H](Cc2ccncc2)c2ccccc2)cc1OC1CCCC1 [CDP840] | – | 4 nM |

Results, then the compound that gave them:

| IC50 | Ki | Structure (SMILES) |
| --- | --- | --- |
| 35 nM | – | COc1ccc(C2CC(=O)N(Cc3cc(I)cc(C4(C(F)(F)F)N=N4)c3)C2)cc1OC1CCCC1 (centres undefined) |
| 0.6 nM | – | O=c1c2c(ncn2Cc2ccccc2)c2cccnc2n1-c1ccccc1 |
| 250 nM | – | O=c1c2c(ncn2Cc2cc(I)cc(C3(C(F)(F)F)N=N3)c2)c2cccnc2n1-c1ccccc1 |
| 9 nM | – | c1ccc(-c2cc(Cn3ccnc3)cc3cccnc23)cc1 |
